ChEMBL document CHEMBL5620424, “Design, synthesis and evaluation of novel 2-phenyl-3-(1H-pyrazol-4-yl)pyridine positive allosteric modulators for the M4 mAChR” (Eur J Med Chem, 2023)
Calls of active or inactive are those of the source. The calls are words filed in the database; no cut-off is given here.

Tests used:
[1] = target: T1, Muscarinic acetylcholine receptor M4 (Homo sapiens) (UniProt P08173); assay: Positive allosteric modulation at human M4 mAChR expressed in Flp-In-CHO cells co-expressing CAMYEL biosensor assessed as change in maximum ACh-mediated response at 10 uM incubated for 5 mins by BRET assay relative to control; assay type: cell-based
T1 sequence (whole entry): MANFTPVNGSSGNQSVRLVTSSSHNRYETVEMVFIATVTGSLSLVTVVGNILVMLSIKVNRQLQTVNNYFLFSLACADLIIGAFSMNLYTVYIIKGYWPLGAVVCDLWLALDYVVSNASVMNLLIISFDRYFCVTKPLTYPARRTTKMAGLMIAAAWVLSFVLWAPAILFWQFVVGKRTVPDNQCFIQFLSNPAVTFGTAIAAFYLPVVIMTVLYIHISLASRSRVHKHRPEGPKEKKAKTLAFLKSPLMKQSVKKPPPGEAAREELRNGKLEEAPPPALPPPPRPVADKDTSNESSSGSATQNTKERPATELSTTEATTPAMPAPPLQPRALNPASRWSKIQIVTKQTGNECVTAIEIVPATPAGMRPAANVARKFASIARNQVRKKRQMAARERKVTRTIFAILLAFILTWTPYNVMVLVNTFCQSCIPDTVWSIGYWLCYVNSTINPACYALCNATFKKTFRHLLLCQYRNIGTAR
In short: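 FlpInCHO cells stably expressing human M4 mAChR, transiently transfected with CAMYEL cAMP BRET biosensor (60 ng/well, PEI), assayed 48 h later in HBSS pH 7.4. Full ACh concentration-response curve alone or with modulator at 1 or 10 μM, co-added with coelenterazine h (5 μM), 5 min, 37 °C. Three-parameter logistic fit; ACh curve values subtracted from ACh+modulator values. Δbaseline and ΔEmax given as % of maximal ACh response without modulator. 4 experiments in duplicate, SEM pooled.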

[2] = target: T1, Muscarinic acetylcholine receptor M4 (Homo sapiens); assay: Positive allosteric modulation at human M4 mAChR expressed in Flp-In-CHO cells co-expressing CAMYEL biosensor assessed as ACh-mediated cAMP signalling co-operativity (log alpha beta) incubated for 5 mins by BRET assay; assay type: functional, cell-based; details: filed as positive allosteric modulator
In short: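 CAMYEL-transfected FlpInCHO-hM4 cells (48 h post-transfection) given ACh and modulator concentration ranges in full interaction design, 5 min at 37 °C; BRET read with coelenterazine h. Fit to complete operational model of allosterism and agonism with ACh KA and modulator KB fixed from binding assays. Gives log τB and log αβ. 4–5 experiments in duplicate.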

[3] = target: T1, Muscarinic acetylcholine receptor M4 (Homo sapiens); assay: Positive allosteric modulation at Rluc-tagged human M4 mAChR expressed in Flp-In-CHO cells co-expressing eYFP-tagged beta-arrestin 2 assessed as efficacy of ACh-mediated beta-arrestin 2 recruitment (log tau B) incubated for 5 mins by luminometry; assay type: cell-based; details: filed as positive allosteric modulator
In short: (§1)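 FlpInCHO cells co-transfected with human M4-Rluc8 (20 ng/well) and β-arrestin-2-eYFP (80 ng/well) using PEI, assayed after 48 h. Coelenterazine h (5 μM) preincubated 5 min, then ACh plus modulator ranges for 5 min at 37 °C; BRET at 475/535 nm. Fit to simplified operational model with slope 1 and KB fixed from binding. 4–5 experiments in duplicate.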

[4] = target: T1, Muscarinic acetylcholine receptor M4 (Homo sapiens); assay: Positive allosteric modulation at Rluc-tagged human M4 mAChR expressed in Flp-In-CHO cells co-expressing eYFP-tagged beta-arrestin 2 assessed as ACh-mediated beta-arrestin 2 recruitment co-operativity (log alpha beta) incubated for 5 mins by luminometry; assay type: cell-based; details: filed as positive allosteric modulator; in short: as §1
[5] = Drug concentration in brain of naive C57BL/6J mouse at 10 mg/kg, ip measured after 20 to 30 mins; assay type: ADME, organism-based; details: in vivo, time 20-30 min, read-out: Ct
In short: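 Male C57Bl/6J mice, naïve, 10–12 weeks old, dosed i.p. at 10 mg/kg in 10% DMSO, 1.1% Tween 80, 21.8 mM Tris. Blood by cardiac puncture under anaesthesia at 20 or 90 min (n = 2–3 per time point). Brain concentration corrected for compound in brain vasculature. Mean nM ± SEM reported; Kp = Cbrain/Cplasma, reported as a range.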

[6] = target: Muscarinic acetylcholine receptor M3 (Homo sapiens) (UniProt P20309); assay: Positive allosteric modulation at human M3 mAChR expressed in Flp-In-CHO cells at 10 uM incubated for 5 mins by […]; assay type: cell-based
In short: (§2)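 FlpInCHO cells stably expressing human M1–M5 mAChRs, serum-deprived in HBSS 4 h at 37 °C, then ACh (10 nM–10 μM) with or without modulator at 10 μM for 5 min at 37 °C. Cells lysed and frozen overnight. pERK1/2 measured by AlphaScreen SureFire Ultra, as % of response to 10% FBS.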

[7] = target: T1, Muscarinic acetylcholine receptor M4 (Homo sapiens); assay: Positive allosteric modulation at human M4 mAChR expressed in Flp-In-CHO cells assessed as increase in ERK1/2 phosphorylation at 10 uM incubated for 5 mins […]; assay type: cell-based; details: filed as positive allosteric modulator; in short: as §2
[8] = target: T2, Muscarinic acetylcholine receptor M1 (Homo sapiens) (UniProt P11229); assay: Positive allosteric modulation at human M1 mAChR expressed in Flp-In-CHO cells at 10 uM incubated for 5 mins by AlphaScreen SureFire Ultra pERK1/2 assay
T2 sequence (whole entry): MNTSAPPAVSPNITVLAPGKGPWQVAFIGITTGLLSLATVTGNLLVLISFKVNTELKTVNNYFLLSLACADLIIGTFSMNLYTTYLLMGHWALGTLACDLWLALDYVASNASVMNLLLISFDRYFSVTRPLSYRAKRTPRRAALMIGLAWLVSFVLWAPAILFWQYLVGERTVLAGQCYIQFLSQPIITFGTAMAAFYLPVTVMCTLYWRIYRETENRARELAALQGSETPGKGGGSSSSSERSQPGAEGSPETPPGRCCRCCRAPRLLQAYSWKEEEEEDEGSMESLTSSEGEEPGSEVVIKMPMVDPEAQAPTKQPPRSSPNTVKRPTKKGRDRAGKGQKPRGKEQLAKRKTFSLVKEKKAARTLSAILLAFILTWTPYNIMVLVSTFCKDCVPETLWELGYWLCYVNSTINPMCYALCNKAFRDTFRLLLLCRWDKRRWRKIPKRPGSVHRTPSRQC

[9] = filed as positive allosteric modulator

Sequence of Muscarinic acetylcholine receptor M3 (Homo sapiens) (P20309 whole entry, looked up): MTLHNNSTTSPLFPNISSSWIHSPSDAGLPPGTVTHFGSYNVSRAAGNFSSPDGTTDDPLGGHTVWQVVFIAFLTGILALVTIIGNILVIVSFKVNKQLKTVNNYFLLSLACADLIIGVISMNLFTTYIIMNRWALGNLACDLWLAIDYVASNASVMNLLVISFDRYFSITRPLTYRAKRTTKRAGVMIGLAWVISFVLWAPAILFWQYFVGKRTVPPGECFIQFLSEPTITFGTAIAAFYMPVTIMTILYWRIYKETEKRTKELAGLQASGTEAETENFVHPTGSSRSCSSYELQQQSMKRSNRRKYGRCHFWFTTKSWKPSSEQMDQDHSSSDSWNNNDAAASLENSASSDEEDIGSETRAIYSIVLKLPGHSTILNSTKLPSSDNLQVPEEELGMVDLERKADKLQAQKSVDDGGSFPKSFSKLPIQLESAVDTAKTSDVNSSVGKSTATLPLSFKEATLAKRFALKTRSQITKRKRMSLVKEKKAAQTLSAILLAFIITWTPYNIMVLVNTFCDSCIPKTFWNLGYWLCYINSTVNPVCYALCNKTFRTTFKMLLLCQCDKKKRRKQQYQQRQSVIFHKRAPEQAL

Row | Structure (SMILES) | Emax [1] | log(activity) [2] | log(activity) [3] | log(activity) [4] | concentration [5] | Activity [6] | Activity [7] | Activity [8] | Emax [1, 9]
1 | Cc1ccc(-c2cnn(CC3CCCC3)c2)c(-c2ccc(N)c([N+](=O)[O-])c2)n1 | 5.6% | 1.91 | 0.39 | 1.18 | 982 nM | inactive | Active | inactive | –
2 | Cc1ccc(-c2cnn(CC3CCCC3)c2)c(-c2ccc(F)c(F)c2)n1 | – | 2.65 | 0.31 | 1.55 | 2140 nM | inactive | Active | inactive | 129%
3 | Cc1ccc(-c2cnn(CC3CCCC3)c2)c(-c2ccc3c(c2)C(=O)N(C)C3)n1 | – | 2.34 | 0.99 | 1.94 | 481 nM | inactive | Active | inactive | 44.7%
